Data on 55 compounds can be found in PubChem BioAssay AID465 (The Scripps Research Institute Molecular Screening Center, 2006).

The campaign covered roughly 62,000 compounds. About 130 (0.21%) were called active. This is one part of a sample in which actives are shown more often than they occur.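 How the source made its calls: active means inhibition above the mean of all tested compounds plus 3 SD (cut at about 40% in these data); inactive means the rest.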

This experiment in a line: lowered NF-kB luciferase signal in HEK293 cells – cell-based, HEK-293 luciferase reporter, PMA/ionomycin, luminescence, antigen receptor NF-kB inhibitor project, primary screen (AID 465).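 Further: 0% = stimulated DMSO wells and 100% = 10 µM reference inhibitor 5653914.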 Particulars: HEK-293 NF-kB luciferase reporter, at 3 µM, active compounds read high. The method, boiled down:
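Reagent: PMA plus ionomycin mix as NF-kB-activating stimulus. Assay system: NF-kB luciferase reporter HEK-293 cells. Technique: luminescence from luciferase substrate reagent. Incubation: 1 h compound pre-incubation, 16 h PMA/ionomycin at 37 °C. Benchmarks: DMSO only as uninhibited control, 10 µM reference inhibitor as full inhibition. Repeats: tested once.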
As for `COc1ccc(-c2nnn(Cc3nc(N)nc(N4CCCCC4)n3)n2)cc1`, the inhibition (in general, the change of the read-out against control, counted positive when it falls) was 10.9% (inactive).

On to `CC(=O)Nc1ccc(NS(=O)(=O)c2cc(C)sc2C)cc1`, for which the inhibition was 11.3% (inactive).

Consider `Cn1c(=O)c2c(nc(SCCNS(=O)(=O)c3ccccc3)n2C)n(C)c1=O`, for which the inhibition is 11.9% (inactive).

Regarding `Cc1cccc2cc(CN(Cc3ccc4c(c3)OCO4)Cc3nnnn3C3CCCC3)c(=O)[nH]c12`, the inhibition is 26.6% (inactive).

Turning to `O=C(NCCN=C1NS(=O)(=O)c2ccccc21)c1ccc(S(=O)(=O)N2CCOCC2)cc1`, the inhibition is 11.1% (inactive).

Regarding `CC(C)C(=O)N1CCN(CCN=CC2=C(O)CC(c3ccco3)CC2=O)CC1` (stereo not given), the inhibition is 9.5% (inactive).

As to `CCC(c1nnnn1C1CCCC1)N(Cc1cccs1)Cc1cc2cccc(C)c2[nH]c1=O` (stereo not given), the inhibition was 1.1% (inactive).

Consider `Cc1ccc(NC(=O)CN2CCC3(O)CCCCC3C2c2ccc3c(c2)OCO3)c(C)c1` (stereo not given), for which the inhibition is 0.9% (inactive).

With `COc1ccc(N=Cc2c(O)[nH]c3ccccc23)cc1OC`, the inhibition is -16.7% (inactive).

For the compound `O=C(NC1CCCCC1)C1CCCN(S(=O)(=O)c2cccs2)C1` (stereo not given), the inhibition is 10.2% (inactive).

Take `CCOc1ccc(OCC)c(NC(=O)C(NS(=O)(=O)c2ccc3c(c2)oc(=O)n3C)C(C)C)c1` (stereo not given): the inhibition is 12.5% (inactive).

As for `CCCn1cc(SCC(N)=O)c2ccccc21`, the inhibition is 2.8% (inactive).

`Nc1ccc(-n2nncc2-c2ccco2)cc1`: the inhibition was 4% (inactive).

As for `Cc1nc(C)c(C(=O)Nc2ccc(C)c(F)c2)o1`, the inhibition was 19.9% (inactive).

Take `O=C(CN1CCN(C(=O)c2ccco2)CC1)Nc1ccc(Cl)c(C(F)(F)F)c1`: the inhibition was 3.2% (inactive).

Regarding `C=CCNC(=O)c1cc(-c2ccccc2O)on1`, the inhibition was -6.4% (inactive).

For the compound `O=S(N1CCCCCC1)C12CC3CC(CC(C3)C1)C2` (stereo not given), the inhibition was 19.1% (inactive).

For `CCCCN(C)Cc1c(C)[nH]c2ccc(Cl)cc2c1=O`, the inhibition was 9.1% (inactive).

For the compound `CC1=CC(C)(C)N(C(=O)CSc2nccn2C)c2cc(C)ccc21`, the inhibition was 0% (inactive).

`CC(C)(C)NC(=O)Cn1nnc(-c2ccccc2Cl)n1`: the inhibition is -10.7% (inactive).

Take `COCCCN1C(=O)C(=O)/C(=C(/O)c2ccc3c(c2)CC(C)O3)C1c1cccnc1` (stereo not given): the inhibition is 7.3% (inactive).

As for `CCOC(=O)N1CCN(C(=O)COc2ccc(Br)cc2)CC1`, the inhibition is 3.3% (inactive).

With `CCc1c(C)nc2cc(-c3cccs3)[nH]n2c1=O`, the inhibition is 0.4% (inactive).

For the compound `O=C(COC(=O)C12CC3CC(CC(C3)C1)C2)NCc1ccco1`, the inhibition was 3.7% (inactive).

Consider `O=C(NCCCCO)C(F)(F)C(F)(F)C(F)(F)C(=O)NCCCCO`, for which the inhibition was 13.3% (inactive).

For `CCOc1ccc(OCC)c(NC(=O)C2CCN(S(=O)(=O)c3c(C)noc3C)CC2)c1`, the inhibition was 15.5% (inactive).

As for `COc1ccccc1NC(=O)CN1CCN(S(=O)(=O)c2ccc(Br)cc2)CC1`, the inhibition was 4.2% (inactive).

For `O=C(Nc1cccc2c1CCCC2)C1CCN(C(=O)NC2CCCCC2)CC1`, the inhibition was 16.4% (inactive).

On to `CCOC(=O)c1cc(C)sc1NC(=O)C1CCC1`, for which the inhibition was 0.1% (inactive).

`Cc1cc(=O)n2c3c(cccc13)CCC2`: the inhibition is 7.5% (inactive).

`COCCNC(=O)CN(C(=O)CCC(=O)Nc1cc(C)on1)c1ccc(C)cc1C`: the inhibition was 1.1% (inactive).

On to `COc1ccc(CCn2c(=N)c(C(=O)NCc3ccco3)cc3c(=O)n4cccc(C)c4nc32)cc1`, for which the inhibition is 7.9% (inactive).

For the compound `CS(=O)(=O)N1CCN(C(=O)Cc2ccccc2)CC1`, the inhibition was 5.7% (inactive).

Take `Cn1c(=O)n(C)c2cc(C(=O)Nc3ccc4c(c3)OCO4)ccc21`: the inhibition is 40.7% (active).

Turning to `C/C(=C\C(=O)c1cccnc1)Nc1ccc(C)c(C)c1`, the inhibition is -5% (inactive).

Turning to `CC(=O)c1c(C)n([O-])c2ccccc2[n+]1=O`, the inhibition is 12.7% (inactive).

In the case of `COc1ccc(O)c(C(=O)c2cnc3onc(C(C)C)c3c2)c1`, the inhibition is 8.8% (inactive).

Take `N#CC1=C(N)OC2=C(C(=O)CCC2)C1C1CC=CCC1` (stereo not given): the inhibition was 16.6% (inactive).

As to `COc1ccc(-c2nnc(SC(=O)N3c4ccccc4Sc4ccccc43)o2)cc1`, the inhibition is 9.5% (inactive).

With `CCOc1ccc(OCc2ccc(C(=O)Nc3cccc(C)n3)o2)cc1`, the inhibition is -17.7% (inactive).

With `CCOC(=O)c1cnc(SCC(=O)NCc2ccco2)nc1N`, the inhibition was -2% (inactive).

For the compound `CCN(CC)CCCN1C(=O)C(=O)/C(=C(/O)c2c(C)nc3ccccn23)C1c1ccc(C)o1` (stereo not given), the inhibition was 13.6% (inactive).

As to `CC1CN(C(=O)CN2C(=O)NC(C)(c3ccccc3)C2=O)CC(C)O1` (stereo not given), the inhibition is 6.5% (inactive).

For `CC(=O)Oc1ccc(C(=O)Nc2nccs2)cc1`, the inhibition was 11.8% (inactive).

`NC(=O)C1CC=CCC1C(=O)OCC(Cl)=C(Cl)Cl` (stereo not given): the inhibition is 0.1% (inactive).

On to `Cc1ccn2cc(C(=O)NC3CCN(Cc4ccccc4)CC3)nc2c1`, for which the inhibition is 6.4% (inactive).

`COC(=O)c1ccc(NC(=O)CN(c2ccc(C)cc2)S(=O)(=O)c2c(C)n[nH]c2C)cc1`: the inhibition is 21.2% (inactive).

`CCCCc1nc2c(=O)[nH]c3ccccc3c2o1`: the inhibition was 7.6% (inactive).

In the case of `CC1CCCN(Cc2nc3c(c(=O)n(C)c(=O)n3C)n2Cc2cccc3ccccc23)C1` (stereo not given), the inhibition is 30.3% (inactive).

`O=C(CN1C(=O)NC2(CCCCC2)C1=O)NCCC1=CCCCC1`: the inhibition is 17.4% (inactive).

As to `O=c1cccc(-c2ccc(Br)cc2)o1`, the inhibition is 10.6% (inactive).

Consider `CCCN1C2=C(C(=O)CCC2)C(c2ccc(O)c(Br)c2)C2=C1CCCC2=O`, for which the inhibition was -2.4% (inactive).

As for `Cc1cccc(NC(=O)c2ccc3ccccc3n2)n1`, the inhibition was -33.4% (inactive).

Regarding `CCCCC(=O)Nc1cc(C)c2c(=O)oc3ccccc3c2n1`, the inhibition was 2.7% (inactive).

On to `O=C(c1cccc(C(=O)N2CCc3ccccc32)n1)N1CCc2ccccc21`, for which the inhibition was 1.5% (inactive).
